Assay results taken from the EternaBench riboswitch data.

System: MS2 coat protein
Test: apparent Kd, MS2 coat protein; higher = weaker binding; RNA-MaP array; FMN 200 µM where present
Procedure, shortened: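 In 100 mM Tris-HCl pH 7.5, 80 mM KCl, 4 mM MgCl2, BSA, DTT, yeast tRNA and Tween-20, SNAP-549-labelled MS2 coat protein was titrated from 0.7 or 1.5 nM, doubling to 3 µM, over designs transcribed by stalled E. coli RNA polymerase on Illumina sequencing-chip clusters. This was done first without ligand, then with ligand held constant. After green signal was normalised to red-channel RNA signal and control-cluster median Fmax, the apparent Kd was taken as the median of filtered per-cluster binding-curve fits.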

[1] = designed as: OFF switch for flavin mononucleotide, no ligand
[2] = ligand present: flavin mononucleotide, designed as: OFF switch for flavin mononucleotide
[3] = designed as: ON switch for flavin mononucleotide, no ligand
[4] = ligand present: flavin mononucleotide, designed as: ON switch for flavin mononucleotide

| Sequence | apparent Kd [1] | apparent Kd [2] | apparent Kd [3] | apparent Kd [4] |
| --- | --- | --- | --- | --- |
| GGCGGUCGGGAGGAUAUUCGGGCUGUUUGGCUUGGAGAAGGCUCGACAUGAGGAUCACCCAUGUUGGUGUUCUU | 387 nM | 40.8 nM |  |  |
| GGCGGUUUGGCAGGAUAUCGGAAACAGACCAAACGAGAAGGGCCUACAUGGCAAUGCGAAAGCAGACAUGAGGAUCACCCAUGU |  |  | 84.9 nM | 72.2 nM |
| GGCUAACGGGCUAACAUGAGGAUCACCCAUGUGGACUCAUGGUAGGAUAUGCUGUACAAAGUACAGCAGAAGGGCCGGUGAGCC |  |  | 128 nM | 978 nM |
| GGCUACGUUUCGUAGCAGCUAGGUGAGGAUAUUCAAUUUUUCACAUGAGGAUCACCCAUGUAUGUGAAGAAGGCGCCUAGAAAC |  |  | 11.2 nM | 5.14 nM |
| GGCUACGUUUCGUAGCAGUGUCAUCGAGAAGGCCCUGACAUGAGGAUCACCCAUGUUGUUACAUGGGAGGAUAUCGAUGAUACU |  |  | 13.3 nM | 5.12 nM |
| GGCUCGCAGCUAGGAUAUGGGCGGUCACAUGAGGAUCACCCAUGUCAACAUCAAAACCAGAUUAACCAGAAGGAGCUGCGGGUU |  |  | 33.5 nM | 739 nM |
| GGCUGCGAUGUGAAGGAUAUCCGCGUCUGGACAUGAGGAUCACCCAUGUAUGCUUGGAUCAUGCCGGAGAAGGUCACGAAUGAUU |  |  | 38 nM | 16.6 nM |
| GGCUGGUGACAGCAUCCAUCAAAACAUGAGGAUCACCCAUGUAGAAGGCUGUACGGUUACCGUACAGAGGAUAUACAAUGAUGC | 13.7 nM | 28.5 nM |  |  |
| GGGAAGUGAGGAUAUGCUGCUCGUCACUUGCGUGAUGAGUAGCAGAAGGUACAUGAGGAUCACCCAUGUAAAGA | 29.5 nM | 20.7 nM |  |  |
| GGGAAUAAACCCGUCUCCGCUCAACCAGAAGGGCACGAUAAUAUUACAUGAGGAUCACCCAUGUUGCAGGAUAUGGUGAGCCUC |  |  | 191 nM | 52.9 nM |
| GGGACACAUGAGGAUCACCCAUGUGAGGAUAUGUUAGUUUCGGCCAAAGCCGAAAUUAACAGAAGGCACAUACC | 36.7 nM | 49 nM |  |  |
| GGGACUCAAAGAGUACCAAUACGAACAUGAGGAUCACCCAUGUAGGAUAUGCUACUCAAAGAGUAGCAGAAGGACAUGUGCCUA | 15.3 nM | 82.2 nM |  |  |
| GGGACUCUAGAAGAGCUGUCGACAUAGGAUAUGAUGUGCGACAUGAGGAUCACCCAUGUAACGAAUUAGAAGGGUGUAGGCAUG |  |  | 228 nM | 114 nM |
| GGGAGACAUGAGGAUCACCCAUGUGAAAACGUGCGAGGAUAUGUAUGGAAACCAUACUGUACAGAAGGCGUUUGUC |  |  | 50.2 nM | 47.7 nM |
| GGGAGACAUGAGGAUCACCCAUGUGAAAACGUGGCAGGAUAUCCAUGGAAACCAUACUGUGGAGAAGGGCCUUGUC |  |  | 77.9 nM | 40.5 nM |
| GGGCAAUUAGGAUAUACAUGAGGAUCACCCAUGUGGAAGCCCGGACAGGUAAUCCACUGUAGAAGGGAUUGCCA | 12 nM | 13.3 nM |  |  |
| GGGCAAUUAGGAUAUACAUGAGGAUCACCCAUGUGGAAGCCCGGACAGGUAAUCCACUGUAGAAGGGAUUGCGG | 14.8 nM | 15 nM |  |  |
| GGGCCCGGUGUGAGGAUAUGCUCGGGUAAACUCGGGCAGAAGGCACAUGAGGAUCACCCAUGUAAGCCGGGCCC | 13.8 nM | 14.6 nM |  |  |
| GGGCCGAAAGGCCCGCGGGCCCGGCAGGAUAUACAUGAGGAUCACCCAUGUCCGGCGAAAGCCGGGUAGAAGGGCCGGGCCCGC | 4.98 nM | 5.29 nM |  |  |
| GGGCCGAUAGGAUAUACAUGAGGAUCACCCAUGUAUGCUUAGAAGCGGCAAUCCUUAUGUAGAAGGGUCAGGCU | 37.1 nM | 33.4 nM |  |  |
| GGGCGGAAUACAUGAGGAUCACCCAUGUCAGAAAGGGUAAUCAGAAGGUACUAUUAGAGAAAGAGUAAGGAUAUGAAUCCGCCC |  |  | 906 nM | 158 nM |

| Sequence | apparent Kd [1] | apparent Kd [2] | apparent Kd [3] | apparent Kd [4] |
| --- | --- | --- | --- | --- |
| GGGCUCAUCGAGAAGGCCUCAACAUGAGGAUCACCCAUGUUGUAAUAUGGGAGGAUAUCGAUGAUACAGCUACGUUUCGUACCC |  |  | 18 nM | 6.25 nM |
| GGGUACAUCGGAGGAUAUCAUGUAAAUACAUGAGGAUCACCCAUGUCGAUGGAGACAUCGAAGAUUGAGAAGGCCGAUGUACCG |  |  | 16.8 nM | 5.6 nM |
| GGGUACAUCGGAGGAUAUCAUGUAAAUACAUGAGGAUCACCCAUGUCGAUGGAGACAUCGGAGAUUGAGAAGGCCGAUGUACGG |  |  | 160 nM | 9.04 nM |
| GGGUACAUCGGAGGAUAUCAUGUAAAUACAUGAGGAUCACCCAUGUCGCUGGAGACAUCGGAGAUUGAGAAGGCCGAUGUACCG |  |  | 26.6 nM | 303 nM |
| GGGUACAUCGGAGGAUAUCAUGUAAGUACAUGAGGAUCACCCAUGUCGAUGGAGACAUCGGAGAUUGAGAAGGCCGAUGUACCG |  |  | 152 nM | 8.71 nM |
| GGGUACAUCGGAGGAUAUGAUGUAAAUACAUGAGGAUCACCCAUGUCGAUGGAGACAUCGGAGAUUGAGAAGGCCGAUGUACCG |  |  | 88.2 nM | 32.2 nM |
| GGGUACAUCGGAGGAUAUUAUGUAAAUACAUGAGGAUCACCCAUGUCGAUGGAGACAUCGGAGAUUGAGAAGGCCGAUGUACCG |  |  | 119 nM | 8.94 nM |
| GGGUACUUCGGAGGAUAUCAUGUAAAUACAUGAGGAUCACCCAUGUCGAUGGAGACAUCGGAGAUUGAGAAGGCCGAUGUACCG |  |  | 171 nM | 9.34 nM |
| GGGUGCUCACCGCCUUAACAUGAGGAUCACCCAUGUGGAGUGCAGGAUAUACGUUUCUAUCAUACGUAGAAGGGCACCGCGCAG | 5.59 nM | 5.03 nM |  |  |
| GGGUUGUGAGGAUAUUAGUUGUACGUCAAUAGACGUAUGGGUGAGAAGGCACAUGAGGAUCACCCAUGUUCCUG |  | 126 nM |  |  |
| GGGUUGUGAGGAUAUUAGUUGUACGUCAAUAGACGUGUGGGUGAGAAGGCACAUGAGGAUCACCCAUGUUCCUG | 181 nM | 169 nM |  |  |
| GGUACACAUGAGGAUCACCCAUGUCGUAUGACAUGAGGAUAUGUACAGACUUCGGUCUGUACAGAAGGCAUGUGUC |  |  | 28.1 nM | 445 nM |
| GGUACCAUCACAGGAUAUGCUAUCCUUUGGGUAGCAGAAGGGUGAUAACAUGAGGAUCACCCAUGUGGUACCGGGCGUGAGCCC |  |  | 1030 nM | 197 nM |
| GGUACUCAAAGAGUACUGAGUCGAACAUGAGGAUCACCCAUGUAGGAUAUGCGAGUUUUGAAUUUGCAGAAGGACAUUUUUAGC | 8.88 nM | 9.59 nM |  |  |
| GGUACUCAAAGAGUACUUGGUCGAACAUGAGGAUCACCCAUGUAGGAUAUGCGAAGCAAGAAGUAGCAGAAGGGCGUGUGCAGC | 12.8 nM | 11.6 nM |  |  |
| GGUAGAGAGCAGGAUAUCUUGGGUAAGUAUUGUAGAGAAGGGCUCACAUGAGGAUCACCCAUGUGGUCCAAGAU | 13.9 nM | 29.8 nM |  |  |
| GGUAUGCAGCAGGAUAUCCAUCCGCGGUAUGGUGGAGAAGGGCUGACAUGAGGAUCACCCAUGUGCGUCCUAGG | 32.8 nM | 87.6 nM |  |  |
| GGUCCAACAUGAGGAUAUAGCACCUUAUUGGUGCUAGAAGGCGUGUCGGUAGACAUGAGGAUCACCCAUGUAUUACAAUGGACC |  |  | 140 nM | 27 nM |
| GGUCCAUCAUGAGGAUAUGGCACCUUAUUGGUGCCAGAAGGCAUGUCUAUAGACAUGAGGAUCACCCAUGUAAUAAAUUGGACC |  |  | 790 nM | 46.4 nM |
| GGUCCAUCAUGAGGAUAUGGCACCUUAUUGGUGCCAGAAGGCAUGUCUCUUGACAUGAGGAUCACCCAUGUAAUAAAUUGGACC |  |  | 915 nM | 125 nM |
| GGUCCAUCUGUUAGGAUAUGCUUUGGGCUUCCGCAGUAGAAGGAACAUGAGGAUCACCCAUGUCCGAUGCCGUA | 20.4 nM | 25.4 nM |  |  |
